From ChEMBL document CHEMBL1133007, “Synthesis and in vitro evaluation of novel morpholinyl- and methylpiperazinylacyloxyalkyl prodrugs of 2-(6-methoxy-2-naphthyl)propionic acid (Naproxen) for topical drug delivery” (J Med Chem, 2000) come the findings set out here.

Data set [1] in a line: Evaluated for the time by which 50% of total naproxen is formed in 80% human serum at a pH of 7.4. It is filed as ADME. The note with it: pH 7.4. A digest of the protocol:
(§1)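 Human serum diluted to 80% with 0.16 M phosphate buffer pH 7.4, 37 °C. Prodrug dissolved in buffer, then preheated serum added. Aliquots were quenched in ethanol and centrifuged, and the supernatant was analysed by HPLC for remaining prodrug and released naproxen. Pseudo-first-order t1/2 came from the slope of log remaining prodrug vs time. f50% is the time at which 50% of total naproxen formed. Mean of n = 2.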

Data set [2] is described as follows: Evaluated for 50% hydrolysis rate in 80% human serum at a pH of 7.4. The class given is ADME. The note with it: pH 7.4. A digest of the protocol: as §1
Data set [3] can be described thus: Evaluated for the solubility in aqueous solution at pH 5.0. The class given is ADME. A digest of the protocol: (§2)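 Excess compound was stirred in 0.16 M phosphate buffer at room temperature, 60 min at pH 5.0 or 30 min at pH 7.4, with pH held constant. The mixture was filtered (0.45 µm) and the filtrate quantified by reversed-phase HPLC.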
Data set [4] is described as follows: Evaluated for the solubility in aqueous solution at pH 7.4. It is filed as ADME. A digest of the protocol:
as §2

Data set [5] can be described thus: Evaluated for the hydrolysis rate in 80% human serum (mean; n=2) at a pH of 7.4. The class given is ADME. The note with it: pH 7.4. A digest of the protocol:
as §1

A short description of data set [6]: Evaluated for the hydrolysis rate in phosphate buffer at 5.0 at 37 degrees Centigrade. It is filed as ADME. As to conditions: pH 5. In a few lines:
(§3)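 Chemical stability in phosphate buffer (0.16 M, ionic strength 0.5) at pH 7.4 or 5.0, in a 37 °C thermostatted water bath. Samples were taken at intervals and analysed by HPLC for remaining prodrug. Pseudo-first-order t1/2 was calculated from the slope of the linear part of log remaining prodrug vs time.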

The nature of data set [7]: Evaluated for the hydrolysis rate in phosphate buffer at pH 7.4 at 37 degrees Centigrade. It is filed as ADME. A digest of the protocol: as §3
The species named for data set [8] is Homo sapiens. Description: Evaluated for the Steady-state fluxes (Jss) for delivery of total Naproxen species through excised human skin in vitro in isotonic phosphate buffer (0.05 M) at pH 5.0. It is filed as ADME. A digest of the protocol:
(§4)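 Excised postmortem human skin, epidermis heat-separated (60 °C water, 2 min), dried, frozen, then rehydrated and mounted in Franz-type diffusion cells (area 0.71 cm2). Donor was a saturated suspension in 0.05 M phosphate buffer at the stated pH. Receptor was isotonic 0.05 M phosphate pH 7.4, stirred at 37 °C and sampled at intervals. Total naproxen, intermediate and prodrug were measured by HPLC. Jss is the steady-state slope per area; mean ± SE, n = 3-12.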

Data set [9] is filed under the species Homo sapiens. Description: Evaluated for the Steady-state fluxes (Jss) for delivery of total Naproxen species through excised human skin in vitro in isotonic phosphate buffer (0.05 M) at pH 7.4. The class given is ADME. In a few lines:
as §4

Data set [10] is described as follows: Evaluated for the apparent partition coefficient between 1-octanol and phosphate buffer at pH 5.0. It is filed as physicochemical. As to conditions: 1-octanol/phosphate buffer. A digest of the protocol: (§5)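 Shake-flask log Papp at room temperature. Compound in phosphate buffer (pH 5.0 or 7.4) was shaken with buffer-saturated 1-octanol for 30 min (pH 5.0) or 15 min (pH 7.4), and phases were separated by centrifugation. Buffer-phase concentration was measured by HPLC before and after partitioning.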

Data set [11] in a line: Evaluated for the apparent partition coefficient between 1-octanol and phosphate buffer at pH 7.4. The class given is physicochemical. The note with it: 1-octanol/phosphate buffer. In a few lines: as §5
The nature of data set [12]: Evaluated for 50% hydrolysis rate in phosphate buffer at pH 7.4 at 37 degrees C. It is filed as ADME. A digest of the protocol: as §3
The species named for data set [13] is Homo sapiens. Put plainly: Evaluated for the Steady-state fluxes (Jss) for delivery of total Naproxen species through excised human skin in vitro in Isotonic phosphate buffer (0.05 M) at pH 5.0. It is filed as ADME. In a few lines:
as §4

For data set [14], the species on record is Homo sapiens. Description: Evaluated for the Steady-state fluxes (Jss) for delivery of total Naproxen species through excised human skin in Vitro in Isotonic phosphate buffer (0.05 M) at pH 7.4. It is filed as ADME. In a few lines:
as §4

Data set [15] in a line: Evaluated for 50% hydrolysis rate in phosphate buffer at 5.0 at 37 degrees C. The note with it: pH 5. It is filed as ADME. In a few lines:
as §3

Data set [16] is filed under the species Homo sapiens. Put plainly: Evaluated for the Steady-state fluxes (Jss) for delivery of total Naproxen species through excised human skin in Vitro in Isotonic phosphate buffer (0.05 M) at pH 5.0. The class given is ADME. A digest of the protocol:
as §4

Molecules are shown by their SMILES. In brackets after ≈: the same amount, converted by molar mass.

The compound `COc1ccc2cc(C(C)C(=O)OCCCCOC(=O)CN3CCOCC3)ccc2c1` (configuration not stated) showed a 50% naproxen formed in data set [1] of 11 min. In data set [2], this compound gave a half-life of 0.217 h.

Take `COc1ccc2cc(C(C)C(=O)OCCCCOC(=O)CCN3CCN(C)CC3)ccc2c1` (configuration not stated): the figures for the solubility in [3] and in data set [4] were 142 mM (≈ 64700 µg/mL) and 432 mM (≈ 197000 µg/mL), respectively. In data set [1], this compound came in with a 50% naproxen formed of 5 min. The half-life in data set [5] was 4 min; in data set [6] it was 432 h; in data set [7] it was 16.8 h. Besides, the values for the Jss in the data set filed under Homo sapiens [8] and in the data set listed under Homo sapiens [9] were 0.6 nM hr-1 cm**-2 and 7.7 nM hr-1 cm**-2, respectively. Moreover, the logD in data set [10] is 1.2; in [11], 3.04.

In the case of `COc1ccc2cc(C(C)C(=O)OCCCCOC(=O)CCCN3CCN(C)CC3)ccc2c1` (configuration not stated), the figures for the solubility in data set [3] and in [4] were 61 mM (≈ 28700 µg/mL) and 50 mM (≈ 23500 µg/mL), respectively. The 50% naproxen formed in data set [1] worked out at 3 min. For the same compound, the half-life is 0.0167 h in data set [2], 48 h in data set [12] and 893 h in [15]. The Jss is on record as 1.2 nM hr-1 cm**-2 in the data set filed under Homo sapiens [13] and 13.2 nM hr-1 cm**-2 in the data set filed under Homo sapiens [14]. Moreover, the logD stood at 1.41 in [10] and 2.69 in data set [11].

As for `COc1ccc2cc(C(C)C(=O)OCCCCOC(=O)CN3CCN(C)CC3)ccc2c1` (configuration not stated), the solubility amounted to 16.2 mM (≈ 7170 µg/mL) in data set [3] and 8.8 mM (≈ 3890 µg/mL) in [4]. For the same compound, the 50% naproxen formed in data set [1] was determined as 7 min. The half-life in data set [2] is 0.05 h; in data set [12], 182 h; in data set [15], 1920 h. Also, the Jss came to 0.2 nM hr-1 cm**-2 in the data set filed under Homo sapiens [16] and 7.2 nM hr-1 cm**-2 in the data set filed under Homo sapiens [14]. Also, the logD was 0.94 in data set [10] and 1.3 in [11].

For `COc1ccc2cc(C(C)C(=O)OCCOC(=O)CN3CCOCC3)ccc2c1` (configuration not stated), the results for the solubility in [3] and in data set [4] were 0.05 mM (≈ 20.1 µg/mL) and 0.07 mM (≈ 28.1 µg/mL), respectively. In data set [1], this compound showed a 50% naproxen formed of 25 min. Further, the half-life in data set [2] was 0.333 h; in data set [12], 33.6 h; in data set [15], 161 h. In addition, the Jss in the data set filed under Homo sapiens [8] is 0.6 nM hr-1 cm**-2; in the data set filed under Homo sapiens [9], 0.7 nM hr-1 cm**-2. The logD was 2.62 in data set [10] and 2.14 in data set [11].

As to `COc1ccc2cc(C(C)C(=O)OCCOC(=O)CN3CCN(C)CC3)ccc2c1` (configuration not stated), the solubility came out at 5.3 mM (≈ 2200 µg/mL) in [3] and 4.1 mM (≈ 1700 µg/mL) in data set [4]. The compound also registered a 50% naproxen formed in [1] of 22 min. Moreover, the half-life is 0.433 h in [2], 57.6 h in data set [12] and 1600 h in [15]. The Jss is 2.2 nM hr-1 cm**-2 in the data set filed under Homo sapiens [16] and 24.6 nM hr-1 cm**-2 in the data set listed under Homo sapiens [14]. Moreover, the values for the logD in data set [10] and in [11] were 0.43 and 1.16, respectively.
